Laboratory results: ChEMBL document CHEMBL1155512, “Chemoenzymatic synthesis and cannabinoid activity of a new diazabicyclic amide of phenylacetylricinoleic acid” (Bioorg Med Chem Lett, 2010)
Active and inactive are the calls of the source. The calls are words filed in the database; no cut-off is given here.

How the values were obtained:
Rattus norvegicus [1] = experiment: Increase of pain perception in Wistar rat assessed as latency at 10 to 40 mg/kg, ip measured after 30 to 45 mins by hotplate method; assay type: functional, organism-based
Outline: (§1)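 Individually housed rats (22 °C, 12:12 h light–dark, food and water ad libitum) were randomized to ip vehicle, 10, 20 or 40 mg/kg. Extra groups (n = 10) got 20 or 40 mg/kg 15 min after AM251 (3 mg/kg ip); another group got AM251 alone. Pain perception was read as hot-plate latency to signs of discomfort.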

Rattus norvegicus [2] = experiment: Increase of pain perception in Wistar rat assessed as latency at 20 to 40 mg/kg, ip measured after 30 to 45 mins by hotplate method in presence of AM251; assay type: functional, organism-based; outline: as §1
Rattus norvegicus [3] = experiment: Reduction of core temperature in Wistar rat at 10 to 40 mg/kg, ip after 15 mins; assay type: functional; conditions: dose mg/kg 10-40; route intraperitoneal
Outline: (§2)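 Individually housed rats (22 °C, 12:12 h light–dark) were randomized to ip vehicle, 10, 20 or 40 mg/kg. Extra groups (n = 10) got 20 or 40 mg/kg 15 min after AM251 (3 mg/kg ip), plus an AM251-alone group. Core temperature was measured with a rectal probe after injection.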

Rattus norvegicus [4] = experiment: Reduction of core temperature in Wistar rat at 10 to 40 mg/kg, ip up to 45 mins; assay type: functional; conditions: dose mg/kg 10-40; route intraperitoneal; outline: as §2
Rattus norvegicus [5] = experiment: Increase of pain perception in ip dosed Wistar rat assessed as latency after 30 to 45 mins by hotplate method; assay type: functional, organism-based; outline: as §1
Rattus norvegicus [6] = experiment: Reduction of core temperature in ip dosed Wistar rat up to 45 mins; assay type: functional, organism-based; outline: as §2
Rattus norvegicus [7] = experiment: Reduction of core temperature in Wistar rat at 10 to 40 mg/kg, ip measured up to 45 mins in presence of AM251; assay type: functional, organism-based; outline: as §2
Rattus norvegicus [8] = experiment: Effect on sleep-awake cycle in Wistar rat assessed as increase in rapid eye movement sleep at 20 mg/kg, ip measured up to 4 hrs by electromyographic analysis; assay type: functional, organism-based; parameters: dose 20 mg/kg
Outline: (§3)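 Rats (n = 6/group) had two hippocampal EEG electrodes implanted stereotaxically under ketamine/xylazine/acepromazine anaesthesia, then recovered 10 days and habituated 24 h. Two ip injections 15 min apart: DMSO (1 ml/kg) or AM251, then vegetal oil (1 ml/kg) or test drug. Dosing was at dark-phase onset. Wake, SWS and REMS were scored from EEG/EMG as time per hour over 12 h, plus sleep latency.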

Rattus norvegicus [9] = experiment: Effect on sleep-awake cycle in Wistar rat assessed as increase in rapid eye movement sleep at 20 mg/kg, ip measured up to 4 hrs by electromyographic analysis in presence of AM251; assay type: functional, organism-based; parameters: dose 20 mg/kg; outline: as §3
Rattus norvegicus [10] = experiment: Induction addiction in Wistar rat at 20 mg/kg, ip assessed as signs of dependence; assay type: ADME, organism-based; parameters: dose 20 mg/kg, route intraperitoneal; conditions: in vivo
Outline: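 Conditioned place preference test at 20 mg/kg; time spent in the drug-paired compartment A was recorded as the index of rewarding effect or dependence.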

Rattus norvegicus [11] = experiment: Effect on sleep-awake cycle in Wistar rat assessed as increase in non rapid eye movement sleep at 20 mg/kg, ip measured up to 4 hrs by electromyographic analysis; assay type: functional, organism-based; parameters: dose 20 mg/kg; outline: as §3

## CCCCCC[C@H](C/C=C\CCCCCCCC(=O)N1CC2CC1CN2C)OC(=O)Cc1ccccc1 (stereo partly specified)
Rattus norvegicus [1]
  Activity: Active
Rattus norvegicus [2]
  Activity: inactive
Rattus norvegicus [3]
  T: 1 °C
Rattus norvegicus [4]
  T: 1.5 °C
Rattus norvegicus [5]
  Activity: inactive
Rattus norvegicus [6]
  Activity: inactive
Rattus norvegicus [7]
  Activity: inactive
Rattus norvegicus [8]
  Activity: Active
Rattus norvegicus [9]
  Activity: inactive
Rattus norvegicus [10]
  Activity: Non-toxic
Rattus norvegicus [11]
  Activity: Active
